IC50 data for 38 molecules are collected here from ChEMBL document CHEMBL3091404, “Isoquinoline derivatives as potent CRTH2 antagonists: design, synthesis and SAR” (Bioorg Med Chem, 2013).

The target of assay [1] is T1, Prostaglandin D2 receptor 2 (Homo sapiens, UniProt Q9Y5Y4).
T1 sequence (Q9Y5Y4 whole entry): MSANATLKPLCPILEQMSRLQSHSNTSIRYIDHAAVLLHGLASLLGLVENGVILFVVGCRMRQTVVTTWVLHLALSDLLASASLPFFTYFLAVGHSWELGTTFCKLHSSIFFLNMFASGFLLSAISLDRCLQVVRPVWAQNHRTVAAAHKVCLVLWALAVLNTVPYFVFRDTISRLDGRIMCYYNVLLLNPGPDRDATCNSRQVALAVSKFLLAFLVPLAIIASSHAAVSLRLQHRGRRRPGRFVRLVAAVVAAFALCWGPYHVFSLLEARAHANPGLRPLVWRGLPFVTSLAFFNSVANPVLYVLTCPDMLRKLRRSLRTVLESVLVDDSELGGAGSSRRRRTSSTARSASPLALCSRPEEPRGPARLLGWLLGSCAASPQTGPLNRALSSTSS
As to the kind of experiment: Displacement of [3H]PGD2 from human CRTH2 transfected in CHO cells by liquid scintillation counting analysis. The assay is classed as cell-based. The method in brief:
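Transfected cells washed and suspended in HBSS with 10 mM HEPES pH 7.3 (2 × 10⁵ cells/100 µl), incubated with 5 nM ³H-PGD₂ for 60 min on ice. Vacuum filtration through GF/C glass fiber filters, four washes with ice-cold PBS containing 0.1% BSA. IC₅₀ from ten-point half-log concentration–response curves, mean of two or more independent experiments.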

Assay [2] concerns the target T1, Prostaglandin D2 receptor 2. In words: Antagonist activity at human CRTH2 transfected in human KB8 cells assessed as inhibition of PGD2-induced increase in intracellular Ca2+ by fluo-4AM dye-based assay. The assay is classed as functional, cell-based. In short, it runs like this: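 Cells loaded with 1 µM Fluo-4 AM for 30 min at 37 °C in the dark, washed, resuspended in HBSS with 10 mM HEPES pH 7.3 and 1 mM CaCl₂ (2 × 10⁵ cells/100 µl). Compound added with 100 nM PGD₂; [Ca²⁺]i rise read on FDSS6000. IC₅₀ from ten-point half-log concentration–response curves, mean of two or more independent experiments.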

A short description of assay [3]: Antagonist activity at CRTH2 in human TH2 cells assessed as inhibition of PGD2-induced chemotaxis after 1 hr by hemocytometry.

On to `O=C(O)Cc1cnc(C(=O)c2ccc(NC(=O)c3ccc(Oc4ccccc4)cc3)cc2)c2ccccc12`, for which the IC50 in assay [1] was 14 nM; in assay [2], 120 nM. In the same order, the values of `O=C(O)Cc1cnc(C(=O)c2ccc(NC(=O)OCc3ccc(Cl)c(Cl)c3)cc2)c2ccccc12` are 6.7 nM and 5.2 nM. Consider `O=C(O)Cc1cnc(C(=O)c2ccc(NC(=O)C3CCCCC3)cc2)c2ccccc12`, for which, in assay [2], the half-maximal inhibitory concentration (IC50) amounted to 270 nM. Same read-out and setting: the figure for `O=C(O)Cc1cnc(C(=O)c2ccc(C(=O)NCCc3ccc(Cl)cc3)cc2)c2ccccc12` is 12 nM.

Turning to `O=C(O)Cc1cnc(C(=O)c2ccc(NC(=O)c3cccc(Cl)c3)cc2)c2ccccc12`, the 50% inhibitory concentration (IC50) in assay [2] came out at 9.7 nM. Still for that read-out and setting: the figure for `O=C(O)Cc1cnc(C(=O)c2ccc(NCc3ccc(Cl)c(Cl)c3)cc2)c2ccccc12` is 43 nM; for `CC(C)(C(=O)O)c1cnc(C(=O)c2ccc(C(=O)NCCc3ccc(Cl)cc3)cc2)c2ccccc12` it is greater than 1000 nM.

For `O=C(O)Cc1cnc(C(=O)c2ccc(NC(=O)Nc3ccc(Cl)c(Cl)c3)cc2)c2ccccc12`, the half-maximal inhibitory concentration (IC50) in assay [1] came out at 13 nM; in assay [2] it was 36 nM. For `O=C(O)Cc1cnc(C(=O)c2ccc(OCCCc3ccc(Cl)cc3)cc2)c2ccccc12`, the IC50 was 11 nM in assay [1] and 85 nM in assay [2].

On to `O=C(O)Cc1cnc(C(=O)c2ccc(NC(=O)CC3CCCCC3)cc2)c2ccccc12`, for which the IC50 was 20 nM in assay [1] and 220 nM in assay [2]. For `O=C(O)Cc1cnc(C(=O)c2ccc(NC(=O)c3cccnn3)cc2)c2ccccc12`, in that order: 322 nM and greater than 1000 nM. Turning to `O=C(O)COc1cnc(C(=O)c2ccc(C(=O)NCCc3ccc(Cl)cc3)cc2)c2ccccc12`, in assay [2], the IC50 came to 100 nM. With `O=C(O)Cc1cnc(C(=O)c2ccc(NC(=O)c3cccc4ccccc34)cc2)c2ccccc12`, the IC50 in assay [1] was found to be 31 nM; in assay [2], 350 nM.

As for `O=C(O)Cc1cnc(C(=O)c2ccc(OCCc3ccc(Cl)cc3)cc2)c2ccccc12`, the half-maximal inhibitory concentration (IC50) in assay [1] turned out to be 12 nM; in assay [2], 130 nM. `O=C(O)Cc1cnc(C(=O)c2ccc(NC(=O)c3ccccn3)cc2)c2ccccc12`: in assay [1], the IC50 turned out to be 48 nM. On to `O=C(O)Cc1cnc(C(=O)c2ccc(NC(=O)c3cc4ccccc4o3)cc2)c2ccccc12`, for which the half-maximal inhibitory concentration (IC50) was 3.8 nM in assay [1] and 7.4 nM in assay [2]. On to `O=C(O)Cc1cnc(C(=O)c2ccc(NC(=O)c3ccc(Cl)c(Cl)c3)cc2)c2ccccc12`, for which the results for the IC50 in assay [3] and in assay [2] were 23 nM and 13 nM, respectively.

With `O=C(O)Cc1cnc(C(=O)c2ccc(NC(=O)Cc3ccc(Cl)c(Cl)c3)cc2)c2ccccc12`, the IC50 was found to be 15 nM in assay [1] and 30 nM in assay [2].

On to `O=C(O)Cc1cnc(C(=O)c2ccc(NC(=O)c3cc4ccccc4[nH]3)cc2)c2ccccc12`, for which, in assay [2], the half-inhibitory concentration (IC50) came to 4.2 nM. With `O=C(O)Cc1cnc(C(=O)c2ccc(NC(=O)CC34CC5CC(CC(C5)C3)C4)cc2)c2ccccc12`, the 50% inhibitory concentration (IC50) was found to be 21 nM in assay [1] and 97 nM in assay [2]. With `O=C(O)Cc1cnc(C(=O)c2ccc(NC(=O)c3ccc4ccccc4c3)cc2)c2ccccc12`, in assay [2], the IC50 was 10 nM. Turning to `O=C(O)Cc1cnc(C(=O)c2ccc(NC(=O)c3ccncc3)cc2)c2ccccc12`, in assay [2], the half-inhibitory concentration (IC50) was greater than 1000 nM.

Consider `O=C(O)Cc1cnc(C(=O)c2ccc(NC(=O)c3ccc([N+](=O)[O-])cc3)cc2)c2ccccc12`, for which the IC50 in assay [1] worked out at 9.9 nM; in assay [2], 28 nM. Consider `O=C(O)Cc1cnc(C(=O)c2ccc(C(=O)NCCc3ccc(Cl)c(Cl)c3)cc2)c2ccccc12`, for which the 50% inhibitory concentration (IC50) is 3.7 nM in assay [1] and 18 nM in assay [2]. For the molecule `O=C(O)Cc1cnc(C(=O)c2ccc(NC(=O)c3ccc(Cl)cc3)cc2)c2ccccc12`, the IC50 in assay [2] was determined as 9.1 nM. Still for that read-out and setting: the result for `O=C(O)Cc1cnc(C(=O)c2ccc(C(=O)Nc3ccc(Cl)c(Cl)c3)cc2)c2ccccc12` reads 13 nM. Consider `O=C(O)Cc1cnc(C(=O)c2ccc(NC(=O)c3ccccc3Cl)cc2)c2ccccc12`, for which the concentration for half-maximal inhibition (IC50) in assay [2] was greater than 1000 nM. As to `Cc1ccc(C(=O)Nc2ccc(C(=O)c3ncc(CC(=O)O)c4ccccc34)cc2)cc1`, the values for the IC50 in assay [1] and in assay [2] were 5.2 nM and 18 nM, respectively. `O=C(O)Cc1cnc(C(=O)c2ccc(NC(=O)C3CCOCC3)cc2)c2ccccc12`: the half-maximal inhibitory concentration (IC50) in assay [1] was 400 nM; in assay [2], greater than 1000 nM.

Consider `O=C(O)Cc1cnc(C(=O)c2ccc(NC(=O)c3ccc(OC(F)(F)F)cc3)cc2)c2ccccc12`, for which the IC50 was 11 nM in assay [1] and 8.7 nM in assay [2]. For `N#Cc1ccc(C(=O)Nc2ccc(C(=O)c3ncc(CC(=O)O)c4ccccc34)cc2)cc1`, in that order: 7.8 nM and greater than 1000 nM. Consider `O=C(O)Cc1cnc(C(=O)c2ccc(NC(=O)CCc3ccc(Cl)c(Cl)c3)cc2)c2ccccc12`, for which, in assay [2], the concentration for half-maximal inhibition (IC50) came to 18 nM. As to `O=C(O)Cc1cnc(C(=O)c2ccc(C(=O)Nc3ccc(Cl)cc3)cc2)c2ccccc12`, the 50% inhibitory concentration (IC50) in assay [1] amounted to 8.2 nM; in assay [2], 38 nM. For `CN(C)c1ccc(C(=O)Nc2ccc(C(=O)c3ncc(CC(=O)O)c4ccccc34)cc2)cc1`, in that order: 6.2 nM and 13 nM. In turn, `O=C(O)Cc1cnc(C(=O)c2ccc(NC(=O)C3CC3)cc2)c2ccccc12` yielded an IC50 in assay [1] of 50 nM.

With `O=C(O)Cc1cnc(C(=O)c2ccc(NC(=O)c3ccc(-c4ccccc4)cc3)cc2)c2ccccc12`, the IC50 in assay [1] worked out at 18 nM; in assay [2] it was 14 nM. In the case of `O=C(O)Cc1cnc(C(=O)c2ccc(NC(=O)c3cscn3)cc2)c2ccccc12`, the IC50 in assay [1] was 67 nM; in assay [2], greater than 1000 nM. In the case of `COc1ccc(C(=O)Nc2ccc(C(=O)c3ncc(CC(=O)O)c4ccccc34)cc2)cc1`, the IC50 in assay [2] was determined as 17 nM.

By IC50 is commonly meant the concentration that gives 50% inhibition.
